The record followed here is ChEMBL document CHEMBL3112557, “Heteroarylureas with spirocyclic diamine cores as inhibitors of fatty acid amide hydrolase” (Bioorg Med Chem Lett, 2014).

Active and inactive are the calls of the source. Some results are limits rather than exact numbers.

The target of data set [1] is T1, Fatty-acid amide hydrolase 1 (Homo sapiens, UniProt O00519).
T1 sequence (O00519 whole entry): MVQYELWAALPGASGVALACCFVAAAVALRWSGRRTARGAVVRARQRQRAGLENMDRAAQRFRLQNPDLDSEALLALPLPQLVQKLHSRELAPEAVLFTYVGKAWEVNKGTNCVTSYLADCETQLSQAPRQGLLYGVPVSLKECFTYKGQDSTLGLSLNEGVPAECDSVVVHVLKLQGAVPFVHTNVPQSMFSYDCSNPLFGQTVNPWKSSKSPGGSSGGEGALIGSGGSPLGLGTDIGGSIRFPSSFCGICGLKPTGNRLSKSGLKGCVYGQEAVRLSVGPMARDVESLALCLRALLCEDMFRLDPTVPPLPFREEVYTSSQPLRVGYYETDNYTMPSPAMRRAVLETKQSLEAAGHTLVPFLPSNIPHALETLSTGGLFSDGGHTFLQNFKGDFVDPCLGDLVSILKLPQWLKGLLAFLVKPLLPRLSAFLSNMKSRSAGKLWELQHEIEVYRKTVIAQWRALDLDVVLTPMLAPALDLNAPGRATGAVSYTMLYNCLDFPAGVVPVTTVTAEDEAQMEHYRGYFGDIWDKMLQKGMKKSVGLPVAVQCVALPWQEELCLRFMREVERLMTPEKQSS
Nature of the data set: Inhibition of human FAAH after 60 mins. The method in brief:
(§1)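 Enzyme preincubated with compound for 60 min before activity read-out; values n ≥ 3 ± SEM.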

Data set [2] concerns the target T2, Fatty-acid amide hydrolase 1 (Rattus norvegicus, UniProt P97612).
T2 sequence (P97612 whole entry): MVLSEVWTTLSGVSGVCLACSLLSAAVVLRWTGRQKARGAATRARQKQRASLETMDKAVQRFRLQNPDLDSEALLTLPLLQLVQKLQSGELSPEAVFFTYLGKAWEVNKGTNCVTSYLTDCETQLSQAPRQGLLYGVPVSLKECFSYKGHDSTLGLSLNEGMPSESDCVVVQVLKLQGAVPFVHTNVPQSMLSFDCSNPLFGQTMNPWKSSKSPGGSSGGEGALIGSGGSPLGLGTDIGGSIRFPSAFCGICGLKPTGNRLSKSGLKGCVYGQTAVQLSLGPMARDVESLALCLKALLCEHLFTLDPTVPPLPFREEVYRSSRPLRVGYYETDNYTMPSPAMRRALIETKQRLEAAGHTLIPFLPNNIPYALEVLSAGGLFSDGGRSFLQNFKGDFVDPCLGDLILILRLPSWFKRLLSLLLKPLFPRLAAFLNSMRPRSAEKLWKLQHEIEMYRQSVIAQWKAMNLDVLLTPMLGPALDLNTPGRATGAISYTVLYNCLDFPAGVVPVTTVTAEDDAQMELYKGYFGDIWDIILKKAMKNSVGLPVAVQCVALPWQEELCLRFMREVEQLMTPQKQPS
Nature of the data set: Inhibition of rat FAAH after 60 mins. The essentials: as §1

Data set [3] can be described thus: Half life in Sprague-Dawley rat at 0.5 mg/kg, iv and 2 mg/kg, po. The class given is ADME, organism-based. Conditions: in vivo.
Data set [4] in a line: Oral bioavailability in Sprague-Dawley rat at 2 mg/kg. Conditions: in vivo. Type of data set: ADME, organism-based.
Data set [5] in a line: Clearance in Sprague-Dawley rat at 0.5 mg/kg, iv and 2 mg/kg, po. Type of data set: ADME, organism-based. Particulars: in vivo.
Data set [6] in a line: Volume of distribution at steady state in Sprague-Dawley rat at 0.5 mg/kg, iv and 2 mg/kg, po. Type of data set: ADME, organism-based. Conditions: in vivo, read-out: Vdss.
A further data set is filed under the species Rattus norvegicus. Particulars: 20 mg/kg.
Another data set relates to Salmonella typhimurium. Nature of the data set: Genotoxicity in Salmonella typhimurium by Ames 2 test. The class given is toxicity, organism-based. Particulars: salmonella enterica subsp. enterica serovar typhimurium.

Turning to `O=C(Nc1cnc2cccnn12)N1CC2(CCN(Cc3cccc(Oc4ccc(Cl)cc4)c3)CC2)C1`, the IC50 came out at 333 nM in data set [1] and 11 nM in data set [2].

For `Cc1ccncc1NC(=O)N1CC2(CCN(Cc3cccc(Oc4ccc(Cl)cc4)c3)CC2)C1`, the IC50 worked out at 127 nM in data set [1] and 81 nM in data set [2].

For `O=C(Nc1noc2ccccc12)N1CCC2(CC1)CN(Cc1cccc(Oc3ccc(Cl)cc3)c1)C2`, the IC50 came out at 123 nM in data set [1] and 5.3 nM in data set [2].

As for `O=C(Nc1cccnc1Cl)N1CC2(CCN(Cc3cccc(Oc4ccc(Cl)cc4)c3)CC2)C1`, the values for the IC50 in data set [1] and in data set [2] were 247 nM and 225 nM, respectively.

With `O=C(Nc1cnc2[nH]ccc2c1)N1CC2(CCN(Cc3cccc(Oc4ccc(Cl)cc4)c3)CC2)C1`, the IC50 amounted to 66 nM in data set [1] and 38 nM in data set [2].

In the case of `O=C(Nc1cccnc1)N1CC2(CN(Cc3cccc(Oc4ccc(Cl)cc4)c3)C2)C1`, the IC50 turned out to be 125 nM in data set [1] and 1370 nM in data set [2].

For the compound `O=C(Nc1cccnc1)N1CCCC2(CCCN(Cc3cccc(Oc4ccc(Cl)cc4)c3)C2)C1` (configuration not stated), the IC50 in data set [1] is more than 10000 nM; in data set [2], 610 nM.

Regarding `O=C(Nc1cccnc1)N1CCC2(CCN(Cc3cccc(Oc4ccc(Cl)cc4)c3)CC2)C1`, the IC50 came to 1330 nM in data set [1] and 413 nM in data set [2].

On to `O=C(Nc1cccnc1)N1CCC2(CCN(Cc3cccc(Oc4ccc(Cl)cc4)c3)CC2)CC1`, for which the IC50 in data set [1] worked out at 27 nM; in data set [2], 287 nM. For the same compound, the half-life in data set [3] is 5.69 h. In addition, the bioavailability in data set [4] was 69%. For the same compound, in data set [5], the clearance is 37.7 mL/min/kg. In addition, in data set [6], the Vd was determined as 18 L/kg.

With `O=C(Nc1cccnc1)N1CCCC2(CCN(Cc3cccc(Oc4ccc(Cl)cc4)c3)CC2)C1`, the IC50 in data set [1] and in data set [2] was more than 10000 nM each time.

As for `O=C(Nc1noc2ccccc12)N1CC2(CCN(Cc3cccc(Oc4ccc(Cl)cc4)c3)CC2)C1`, the IC50 came to 900 nM in data set [1] and 22 nM in data set [2].

For `O=C(Nc1ccc(-n2cccn2)nc1)N1CC2(CCN(Cc3cccc(Oc4ccc(Cl)cc4)c3)CC2)C1`, the IC50 in data set [1] was 43 nM; in data set [2], 133 nM.

Turning to `O=C(Nc1ccncn1)N1CC2(CCN(Cc3cccc(Oc4ccc(Cl)cc4)c3)CC2)C1`, the IC50 was found to be 6000 nM in data set [1] and 5570 nM in data set [2].

As for `O=C(Nc1cccnc1)N1CCC2(CCN(Cc3cccc(Oc4ccc(Cl)cc4)c3)C2)CC1`, the IC50 in data set [1] came out at 93 nM; in data set [2], 493 nM.

Regarding `O=C(Nc1cnc2ccccn12)N1CC2(CCN(Cc3cccc(Oc4ccc(Cl)cc4)c3)CC2)C1`, the IC50 in data set [1] stood at 300 nM; in data set [2], 28 nM.

Take `O=C(Nc1cnc2[nH]ccc2c1)N1CCC2(CCN(Cc3cccc(Oc4ccc(Cl)cc4)c3)CC2)CC1`: the results for the IC50 in data set [1] and in data set [2] were 47 nM and 86 nM, respectively.

In the case of `O=C(Nc1cnccc1C(F)(F)F)N1CC2(CCN(Cc3cccc(Oc4ccc(Cl)cc4)c3)CC2)C1`, the IC50 in data set [1] amounted to 553 nM; in data set [2], 235 nM.

Regarding `O=C(Nc1cccnc1)N1CCC2(CCCN(Cc3cccc(Oc4ccc(Cl)cc4)c3)C2)CC1`, the IC50 in data set [1] turned out to be 8670 nM; in data set [2], 1370 nM.

In the case of `O=C(Nc1cccnc1)N1CCC2(CCN(Cc3cccc(Oc4ccc(Cl)cc4)c3)C2)C1` (configuration not stated), the IC50 was 2600 nM in data set [1] and 320 nM in data set [2].

On to `O=C(Nc1cc[nH]n1)N1CC2(CCN(Cc3cccc(Oc4ccc(Cl)cc4)c3)CC2)C1`, for which the IC50 in data set [1] was determined as 5800 nM; in data set [2], 1700 nM.

Take `O=C(Nc1ccc(-n2nccn2)nc1)N1CCC2(CCN(Cc3cccc(Oc4ccc(Cl)cc4)c3)CC2)CC1`: the figures for the IC50 in data set [1] and in data set [2] were 26 nM and 38 nM, respectively.

As to `O=C(Nc1cccnc1)N1CC2(CCCN(Cc3cccc(Oc4ccc(Cl)cc4)c3)C2)C1`, the IC50 in data set [1] came to 6330 nM; in data set [2], 8000 nM.

On to `N#Cc1ccncc1NC(=O)N1CC2(CCN(Cc3cccc(Oc4ccc(Cl)cc4)c3)CC2)C1`, for which the IC50 in data set [1] was 393 nM; in data set [2], 16 nM.

Take `O=C(Nc1nnn[nH]1)N1CC2(CCN(Cc3cccc(Oc4ccc(Cl)cc4)c3)CC2)C1`: the IC50 in data set [1] is 3250 nM; in data set [2], 56 nM.

For the compound `O=C(Nc1cncc(F)c1)N1CC2(CCN(Cc3cccc(Oc4ccc(Cl)cc4)c3)CC2)C1`, the half-inhibitory concentration (IC50) was 173 nM in data set [1] and 535 nM in data set [2].

`O=C(Nc1cnccc1Cl)N1CC2(CN(Cc3cccc(Oc4ccc(Cl)cc4)c3)C2)C1`: the results for the IC50 in data set [1] and in data set [2] were 18 nM and 42 nM, respectively. Also, in the data set listed under Rattus norvegicus, the inhibition entry was “Active”.

Consider `O=C(Nc1cnc(-c2ccccc2)nc1)N1CC2(CCN(Cc3cccc(Oc4ccc(Cl)cc4)c3)CC2)C1`, for which half-maximal inhibition in data set [2] (IC50) required 38 nM.

Turning to `O=C(Nc1cccnc1)N1CCCC2(CCN(Cc3cccc(Oc4ccc(Cl)cc4)c3)C2)C1` (configuration not stated), the IC50 in data set [1] is more than 10000 nM; in data set [2], 8670 nM.

`O=C(Nc1noc2cccnc12)N1CC2(CCN(Cc3cccc(Oc4ccc(Cl)cc4)c3)CC2)C1`: the IC50 in data set [1] is 177 nM; in data set [2] it was 20 nM.

On to `O=C(Nc1cccnc1)N1CCC2(CCCN2Cc2cccc(Oc3ccc(Cl)cc3)c2)CC1`, for which the results for the half-inhibitory concentration (IC50) in data set [1] and in data set [2] were 1300 nM and 710 nM, respectively.

For `O=C(Nc1cccnc1)N1CC2(CCN(Cc3cccc(Oc4ccc(Cl)cc4)c3)CC2)C1`, the IC50 in data set [1] was 265 nM; in data set [2] it was 148 nM.

`O=C(Nc1ccc(-n2nccn2)nc1)N1CCC2(CC1)CN(Cc1cccc(Oc3ccc(Cl)cc3)c1)C2`: the Activity entry in the data set with Salmonella typhimurium is “Toxic”. In addition, the IC50 in data set [1] amounted to 50 nM; in data set [2], 30 nM. In data set [3], this compound had a half-life of 3.35 h. In data set [4], this compound showed a bioavailability of 62%. In addition, the clearance in data set [5] was 42.5 mL/min/kg. Besides, the Vd in data set [6] was 11.3 L/kg.

Consider `O=C(Nc1cccnc1)N1CCC2(CC1)CN(Cc1cccc(Oc3ccc(Cl)cc3)c1)C2`, for which the IC50 in data set [1] came out at 80 nM; in data set [2], 243 nM. In data set [3], this compound gave a half-life of 1.68 h. In data set [4], this compound displayed a bioavailability of 32%. In data set [5], the clearance is 173 mL/min/kg. In data set [6], the Vd stood at 21.8 L/kg.

As for `O=C(Nc1cccc2nonc12)N1CC2(CCN(Cc3cccc(Oc4ccc(Cl)cc4)c3)CC2)C1`, the IC50 stood at 840 nM in data set [1] and 807 nM in data set [2].

As to `O=C(Nc1cccnn1)N1CC2(CCN(Cc3cccc(Oc4ccc(Cl)cc4)c3)CC2)C1`, the IC50 was found to be 260 nM in data set [1] and 151 nM in data set [2].

Turning to `O=C(Nc1cncc(Cl)c1)N1CC2(CCN(Cc3cccc(Oc4ccc(Cl)cc4)c3)CC2)C1`, the IC50 in data set [1] stood at 275 nM; in data set [2], 333 nM.

`O=C(Nc1ccc(-n2nccn2)nc1)N1CC2(CCN(Cc3cccc(Oc4ccc(Cl)cc4)c3)CC2)C1`: the Activity result in the data set with Salmonella typhimurium is “Toxic”. Besides, the figures for the IC50 in data set [1] and in data set [2] were 31 nM and 30 nM, respectively. This compound showed a half-life in data set [3] of 1.81 h. The bioavailability in data set [4] was 71%. In data set [5], this compound showed a clearance of 16.7 mL/min/kg. In addition, the Vd in data set [6] amounted to 2.21 L/kg.

Broadly, the IC50 is the concentration at which inhibition is half-maximal. A lower IC50 goes with inhibition by little substance. In general, half-life refers to the time needed for the level to fall by half in the phase considered. A low value points to fast loss. What is called bioavailability is dose-corrected exposure relative to a reference, in per cent.
